{"source": "ChEMBL document CHEMBL4732122", "about": "“Pleiotropic prodrugs: Design of a dual butyrylcholinesterase inhibitor and 5-HT receptor antagonist with therapeutic interest in Alzheimer's disease” (Eur J Med Chem, 2021)", "key": {"Acetylcholinesterase [1]": {"biological_target": "T1, Acetylcholinesterase (Homo sapiens, UniProt P22303)", "T1 sequence (P22303 whole entry)": "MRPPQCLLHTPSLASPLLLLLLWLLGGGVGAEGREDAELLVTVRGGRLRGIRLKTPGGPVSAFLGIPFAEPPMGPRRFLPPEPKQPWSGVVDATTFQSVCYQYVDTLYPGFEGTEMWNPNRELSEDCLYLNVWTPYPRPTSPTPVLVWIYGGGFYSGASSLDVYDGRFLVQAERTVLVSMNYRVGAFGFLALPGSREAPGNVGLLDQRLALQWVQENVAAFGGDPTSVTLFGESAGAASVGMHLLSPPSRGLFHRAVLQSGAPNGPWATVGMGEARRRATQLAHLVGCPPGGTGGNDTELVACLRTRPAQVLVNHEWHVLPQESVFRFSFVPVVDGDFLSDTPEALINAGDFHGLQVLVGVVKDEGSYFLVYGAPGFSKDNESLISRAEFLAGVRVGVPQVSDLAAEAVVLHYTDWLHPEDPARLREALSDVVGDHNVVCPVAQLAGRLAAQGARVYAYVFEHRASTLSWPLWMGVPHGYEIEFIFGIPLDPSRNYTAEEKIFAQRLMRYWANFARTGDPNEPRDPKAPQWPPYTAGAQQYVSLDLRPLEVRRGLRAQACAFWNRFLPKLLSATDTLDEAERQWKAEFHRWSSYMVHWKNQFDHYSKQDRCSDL", "experiment": "Inhibition of human erythrocyte AChE using acetylthiocholine iodide as substrate peincubated for 5 mins followed by substrate addition by DTNB-reagent based Ellman's method"}, "Cholinesterase [2]": {"biological_target": "T2, Cholinesterase (Homo sapiens, UniProt P06276)", "T2 sequence (P06276 whole entry)": "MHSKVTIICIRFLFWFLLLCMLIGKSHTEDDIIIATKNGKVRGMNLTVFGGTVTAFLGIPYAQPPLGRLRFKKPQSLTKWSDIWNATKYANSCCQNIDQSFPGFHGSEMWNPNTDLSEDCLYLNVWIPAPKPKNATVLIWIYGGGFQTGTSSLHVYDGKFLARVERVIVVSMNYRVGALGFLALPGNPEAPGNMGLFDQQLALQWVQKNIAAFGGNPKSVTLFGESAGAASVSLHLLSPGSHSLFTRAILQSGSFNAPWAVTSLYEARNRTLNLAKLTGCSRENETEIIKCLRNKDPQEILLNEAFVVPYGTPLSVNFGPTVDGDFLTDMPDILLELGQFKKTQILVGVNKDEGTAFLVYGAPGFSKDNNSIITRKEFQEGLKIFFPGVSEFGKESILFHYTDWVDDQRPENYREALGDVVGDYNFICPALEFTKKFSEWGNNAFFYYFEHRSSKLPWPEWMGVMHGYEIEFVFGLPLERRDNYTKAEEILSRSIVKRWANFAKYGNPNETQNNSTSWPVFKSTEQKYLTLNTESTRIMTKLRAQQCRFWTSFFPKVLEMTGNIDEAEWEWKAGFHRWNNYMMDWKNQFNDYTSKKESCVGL", "experiment": "Inhibition of human BuChE using butyrylthiocholine iodide as substrate peincubated for 5 mins followed by substrate addition by DTNB-reagent based Ellman's method"}, "[3]": {"experiment": "Stability of compound in PBS buffer at pH 7.4 assessed as equine BuChE mediated decarbamoylation of compound at 5 uM incubated for 24 hrs by HPLC-LC/MS analysis", "assay_type": "physicochemical", "details": "pH 7.4, 24 h", "summary_of_the_method": "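Compound (5 µM) incubated in PBS pH 7.4 at 25 °C with 250 U/mL BuChE, or without enzyme as control. After incubation, extracted with ethyl acetate, evaporated and taken up in acetonitrile. Analyzed by C18 reversed-phase HPLC (water/acetonitrile with 0.1% formic acid, detection 280 nm) and LC-MS.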"}, "[4]": {"experiment": "Toxicity of compound in ip dosed NMRI mouse assessed as mortality after 24 hrs", "assay_type": "organism-based", "details": "in vivo", "summary_of_the_method": "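Mice in groups of four given 1, 10 or 100 mg/kg ip in 0.9% NaCl. Behavioral and neurological signs scored by standardized observation at 30 min, 3 h and 24 h. Approximate LD50 from mortality at 24 h. Amphetamine 2 mg/kg and chlorpromazine 10 mg/kg served as references.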"}, "[5]": {"experiment": "Effect on spontaneous locomotory activity in NMRI mouse at 1 to 10 mg/kg, ip measured for 30 mins", "assay_type": "ADME, organism-based", "details": "in vivo, 0.5 h, dose 1-10 mg/kg", "summary_of_the_method": "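Mice dosed ip at 1, 3 or 10 mg/kg in 0.9% NaCl, 30 min before test; chlorpromazine 3 mg/kg as depressive reference. Locomotion counted as infrared beam breaks in individual cages of an actimeter over 30 min. n = 8 per group; analyzed by ANOVA.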"}, "Acetylcholinesterase [6]": {"biological_target": "T1, Acetylcholinesterase", "experiment": "Inhibition of human erythrocyte AChE at 10^-6 M using acetylthiocholine iodide as substrate peincubated for 5 mins followed by substrate addition by DTNB-reagent based Ellman's method relative to control", "details": "dose 1.0 µM", "summary_of_the_method": "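Human erythrocyte AChE diluted in 20 mM HEPES pH 8 with 0.1% Triton X-100 (0.05 U final). Preincubated 5 min at 25 °C with compound and 0.3 mM DTNB in phosphate buffer pH 7.4. Reaction started with 1 mM acetylthiocholine iodide.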"}, "Cholinesterase [7]": {"biological_target": "T2, Cholinesterase", "experiment": "Inhibition of human BuChE at 10^-5 M using butyrylthiocholine iodide as substrate peincubated for 5 mins followed by substrate addition by DTNB-reagent based Ellman's method relative to control", "details": "dose 10.0 µM"}, "Homo sapiens": {"species": "Homo sapiens", "experiment": "Selectivity index, ratio of IC50 for human BuChE to IC50 for human erythrocyte AChE"}, "[8]": {"biological_target": "T3, 5-hydroxytryptamine receptor 6 (Homo sapiens, UniProt P50406)", "T3 sequence (P50406 whole entry)": "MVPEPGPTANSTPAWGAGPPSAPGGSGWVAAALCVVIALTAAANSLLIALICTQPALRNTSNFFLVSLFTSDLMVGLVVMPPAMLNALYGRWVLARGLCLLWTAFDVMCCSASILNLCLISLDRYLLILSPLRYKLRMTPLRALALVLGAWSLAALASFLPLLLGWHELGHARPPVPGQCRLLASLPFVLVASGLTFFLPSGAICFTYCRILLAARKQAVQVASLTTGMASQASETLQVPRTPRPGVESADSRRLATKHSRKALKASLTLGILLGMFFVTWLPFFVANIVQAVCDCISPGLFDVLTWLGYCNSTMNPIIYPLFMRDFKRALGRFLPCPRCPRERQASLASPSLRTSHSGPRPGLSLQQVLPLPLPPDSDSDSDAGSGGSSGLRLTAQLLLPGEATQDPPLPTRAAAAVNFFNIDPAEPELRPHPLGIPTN", "experiment": "Displacement of [3H]-LSD from human 5HT6 receptor expressed in HEK293 cell membrane at 10^-6 M measured after 60 mins relative to control", "assay_type": "cell membranes", "details": "dose 1.0 µM", "summary_of_the_method": "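Membranes of HEK-293 cells transiently expressing human 5-HT6R (4 µg protein) incubated in duplicate for 60 min at 37 °C with 2.5 nM [3H]-LSD and drug at 10^-6 or 10^-8 M. Buffer was 25 mM Tris-HCl pH 7.4 with 0.5 mM EDTA. Filtered on GF/C and washed with ice-cold Tris buffer. Non-specific binding defined with 100 µM serotonin.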"}, "[9]": {"biological_target": "T3, 5-hydroxytryptamine receptor 6", "experiment": "Displacement of [3H]-LSD from human 5HT6 receptor expressed in HEK293 cell membrane at 10^-5 M measured after 60 mins relative to control", "assay_type": "cell membranes", "details": "dose 10.0 µM"}, "[10]": {"biological_target": "Cholinesterase (Equus caballus) (UniProt P81908)", "sequence (P81908 whole entry)": "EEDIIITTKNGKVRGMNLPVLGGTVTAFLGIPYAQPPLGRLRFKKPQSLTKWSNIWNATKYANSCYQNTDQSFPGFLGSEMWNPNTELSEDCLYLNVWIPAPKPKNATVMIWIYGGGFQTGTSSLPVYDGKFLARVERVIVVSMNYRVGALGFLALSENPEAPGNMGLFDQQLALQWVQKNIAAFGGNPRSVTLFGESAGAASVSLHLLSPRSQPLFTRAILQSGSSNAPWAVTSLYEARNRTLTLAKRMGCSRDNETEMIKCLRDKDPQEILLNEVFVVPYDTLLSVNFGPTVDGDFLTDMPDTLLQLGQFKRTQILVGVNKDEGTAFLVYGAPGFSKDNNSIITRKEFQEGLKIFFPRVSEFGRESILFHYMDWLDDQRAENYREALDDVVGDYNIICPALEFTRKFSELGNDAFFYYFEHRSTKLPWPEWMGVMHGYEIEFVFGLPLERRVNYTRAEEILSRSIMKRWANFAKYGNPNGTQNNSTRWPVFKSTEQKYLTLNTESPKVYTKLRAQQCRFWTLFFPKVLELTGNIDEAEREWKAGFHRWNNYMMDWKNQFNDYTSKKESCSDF", "experiment": "Mixed type inhibition of equine BuchE at 10 to 500 nM using varying levels of butyrylthiocholine iodide as substrate by Lineweaver-Burk plot analysis", "details": "dose 10-500 nM", "summary_of_the_method": "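Ellman method with equine BuChE. Butyrylthiocholine iodide varied from 0.1 to 1 mM, inhibitor at 10, 50, 100 and 500 nM. Double-reciprocal plots of 1/velocity versus 1/[substrate] used to assign the inhibition mode.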"}, "Mus musculus [11]": {"test_system": "Mus musculus", "experiment": "Reversal of scopolamine-induced working memory deficit in NMRI mouse assessed as increase in spontaneous alteration at 10 mg/kg, ip measured after 30 mins by Y-maze test", "assay_type": "functional, organism-based", "summary_of_the_method": "(§1)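 Compound 10 mg/kg ip in 0.9% NaCl given 30 min before test. Scopolamine 0.5 mg/kg or MK801 0.1 mg/kg given sc 20 min before test to induce the deficit. Mouse placed in a three-arm Y maze for a 5 min session; arm-entry sequence recorded by an observer to score spontaneous alternation. n = 9 per group.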"}, "Mus musculus [12]": {"test_system": "Mus musculus", "experiment": "Reversal of MK801-induced working memory deficit in NMRI mouse assessed as increase in spontaneous alteration at 10 mg/kg, ip measured after 30 mins by Y-maze test", "assay_type": "functional, organism-based", "summary_of_the_method": "as §1"}, "[13]": {"biological_target": "T3, 5-hydroxytryptamine receptor 6", "experiment": "Antagonist activity at human 5HT6 receptor expressed in COS-7 cells assessed as inhibition of 5HT-induced cAMP accumulation preincubated for 7 mins followed by 5-HT addition and measured after 10 mins by HTRF assay relative to control", "assay_type": "functional, cell-based", "design": "scale not given: the % may be the effect or the level left", "details": "COS7, filed as antagonist", "summary_of_the_method": "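COS-7 cells grown in DMEM with 10% dialyzed FCS, transiently transfected by electroporation with HA-tagged 5-HT6R plasmid, seeded. 24 h later, ligands added at 37 °C for 7 min. Then 5-HT (5.10^-7 M final) plus RO-20-1724 (0.1 mM final) added for 10 min at 37 °C. Cells lysed in 0.1% Triton X-100 and cAMP read by HTRF. Log IC50 is mean ± SEM of three experiments.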"}, "[14]": {"biological_target": "T3, 5-hydroxytryptamine receptor 6", "experiment": "Displacement of [3H]-LSD from human 5HT6 receptor expressed in HEK293 cell membrane measured after 60 mins", "assay_type": "cell membranes"}, "[15]": {"biological_target": "T3, 5-hydroxytryptamine receptor 6", "experiment": "Antagonist activity at human 5HT6 receptor expressed in COS-7 cells assessed as inhibition of 5HT-induced cAMP accumulation preincubated for 7 mins followed by 5-HT addition and measured after 10 mins by HTRF assay", "assay_type": "functional, cell-based, COS7", "summary_of_the_method": "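COS-7 cells grown in DMEM with 10% dialyzed FCS, transiently transfected by electroporation with HA-tagged 5-HT6R plasmid, seeded. 24 h later, ligands added at 37 °C for 7 min. Cells lysed in 0.1% Triton X-100 and cAMP read by HTRF. Log IC50 is mean ± SEM of three experiments.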"}}, "note": "Where “and” joins values, the source holds several entries; their conditions need not be identical. Equal values may be shown once. Calls of active or inactive are those of the source. No cut-off for these calls is given here.", "data": [{"compound": "CCN(C)C(=O)Oc1cccc(CNCCc2c[nH]c3cc(F)ccc23)c1.O=C(O)/C=C/C(=O)O", "values": [{"measurement": "IC50", "setting": "Acetylcholinesterase [1]", "result": 17.6, "unit": "µM"}, {"measurement": "IC50", "setting": "Cholinesterase [2]", "result": 0.835, "unit": "µM"}, {"measurement": "Drug metabolism", "setting": "[3]", "result": "Metabolite_Detected"}, {"measurement": "LD50 at 24 h", "setting": "[4]", "result": "> 100", "unit": "mg/kg"}, {"measurement": "Activity", "setting": "[5]", "result": "Non-Toxic"}]}, {"compound": "CCN(C)C(=O)Oc1cccc(CNCCc2c[nH]c3cc(F)ccc23)c1", "note": "[listing 1 of 2 here]", "values": [{"measurement": "inhibition", "setting": "Acetylcholinesterase [6]", "result": "9% and 5%"}, {"measurement": "inhibition", "setting": "Cholinesterase [7]", "result": "93% and 97%"}, {"measurement": "Ratio IC50", "setting": "Homo sapiens", "result": "0.06 and 0.05"}, {"measurement": "inhibition", "setting": "[8]", "result": 37, "unit": "%"}, {"measurement": "inhibition", "setting": "[8]; filed as antagonist", "result": 53, "unit": "%"}, {"measurement": "inhibition", "setting": "[9]", "result": "24% and 32%"}, {"measurement": "inhibition", "setting": "[10]", "result": "Active"}, {"measurement": "Activity", "setting": "Mus musculus [11]", "result": "Active"}, {"measurement": "Activity", "setting": "Mus musculus [12]", "result": "inactive"}]}, {"compound": "Fc1ccc2c(CCNCc3cccc(OCC(F)(F)C(F)F)c3)c[nH]c2c1", "values": [{"measurement": "inhibition", "setting": "Acetylcholinesterase [6]", "result": 6, "unit": "%"}, {"measurement": "inhibition", "setting": "[8]; filed as antagonist", "result": 106, "unit": "%"}, {"measurement": "inhibition", "setting": "[9]; filed as antagonist", "result": 88, "unit": "%"}, {"measurement": "Activity", "setting": "[13]", "result": 101, "unit": "%"}]}, {"compound": "Oc1cccc(CNCCc2c[nH]c3cc(F)ccc23)c1", "note": "[listing 1 of 2 here]", "values": [{"measurement": "inhibition", "setting": "Acetylcholinesterase [6]", "result": "8% and 2%"}, {"measurement": "inhibition", "setting": "Cholinesterase [7]", "result": "11% and 8%"}, {"measurement": "inhibition", "setting": "[8]; filed as antagonist", "result": "104% and 85%"}, {"measurement": "inhibition", "setting": "[9]", "result": 33, "unit": "%"}, {"measurement": "inhibition", "setting": "[9]; filed as antagonist", "result": 48, "unit": "%"}, {"measurement": "Activity", "setting": "[13]", "result": 87.2, "unit": "%"}, {"measurement": "Activity", "setting": "Mus musculus [11]", "result": "inactive"}, {"measurement": "Activity", "setting": "Mus musculus [12]", "result": "Active"}]}, {"compound": "Fc1ccc2c(CCNCc3cccc(OCc4ccccc4)c3)c[nH]c2c1", "values": [{"measurement": "inhibition", "setting": "Acetylcholinesterase [6]", "result": 4, "unit": "%"}, {"measurement": "inhibition", "setting": "Cholinesterase [7]", "result": 2, "unit": "%"}, {"measurement": "inhibition", "setting": "[8]; filed as antagonist", "result": 103, "unit": "%"}, {"measurement": "inhibition", "setting": "[9]", "result": 14, "unit": "%"}]}, {"compound": "C[C@]12N[C@H](Cc3ccccc31)c1ccccc12", "note": "[DIZOCILPINE]", "values": [{"measurement": "IC50", "setting": "Cholinesterase [2]", "result": 16, "unit": "µM"}]}, {"compound": "O=C(O)/C=C/C(=O)O.Oc1cccc(CNCCc2c[nH]c3cc(F)ccc23)c1", "values": [{"measurement": "Ki", "setting": "[14]", "result": 0.0043, "unit": "µM"}, {"measurement": "IC50", "setting": "[15]", "result": 2, "unit": "µM"}, {"measurement": "LD50 at 24 h", "setting": "[4]", "result": "> 100", "unit": "mg/kg"}, {"measurement": "Activity", "setting": "[5]", "result": "Non-Toxic"}]}, {"compound": "CCN(C)C(=O)Oc1cccc(CNCCc2c[nH]c3cc(F)ccc23)c1", "note": "[listing 2 of 2 here]", "values": [{"measurement": "IC50", "setting": "Acetylcholinesterase [1]", "result": 16.5, "unit": "µM"}, {"measurement": "IC50", "setting": "Cholinesterase [2]", "result": 0.927, "unit": "µM"}]}, {"compound": "Oc1cccc(CNCCc2c[nH]c3cc(F)ccc23)c1", "note": "[listing 2 of 2 here]", "values": [{"measurement": "Ki", "setting": "[14]", "result": 0.0114, "unit": "µM"}]}]}
